Data taken from ChEMBL document CHEMBL1151705, “Novel azalides derived from 16-membered macrolides. Part II: Isolation of the linear 9-formylcarboxylic acid and its sequential macrocyclization with an amino alcohol or an azidoamine” (2008).
≈ marks a conversion by molar mass, not a printed value.

Experiments:
Staphylococcus aureus [1] = test: Antimicrobial activity against drug-susceptible Staphylococcus aureus 2 after 20 hrs by agar dilution method; format: functional
Outline: (§1)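 Agar dilution MIC. S. aureus seed culture was grown in sensitivity test broth. Cell suspension (about 10⁶ CFU/ml) was inoculated onto sensitivity disk agar with 5% horse blood and incubated at 37 °C for 20 h. MIC was the lowest drug concentration that prevented visible growth.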

Streptococcus pneumoniae [2] = test: Antimicrobial activity against Streptococcus pneumoniae 7 expressing inducible ermB after 20 hrs by agar dilution method; format: functional
Outline: (§2)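 Streptococci, H. influenzae and M. catarrhalis were precultured on blood agar plates. Suspensions of about 10⁶ CFU/ml were inoculated onto sensitivity disk agar supplemented with 5% horse blood and incubated at 37 °C for 20 h. MIC was read as the lowest drug concentration with no visible growth.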

Streptococcus pyogenes [3] = test: Antimicrobial activity against Streptococcus pyogenes 3 expressing mefA after 20 hrs by agar dilution method; format: functional; outline: as §2
Haemophilus influenzae [4] = test: Antimicrobial activity against drug-susceptible Haemophilus influenzae 4 after 20 hrs by agar dilution method; format: functional; outline: as §2
Haemophilus influenzae [5] = test: Antimicrobial activity against drug-susceptible Haemophilus influenzae 1 after 20 hrs by agar dilution method; format: functional; outline: as §2
Haemophilus influenzae [6] = test: Antimicrobial activity against drug-susceptible Haemophilus influenzae 3 after 20 hrs by agar dilution method; format: functional; outline: as §2
Haemophilus influenzae [7] = test: Antimicrobial activity against drug-susceptible Haemophilus influenzae 2 after 20 hrs by agar dilution method; format: functional; outline: as §2
Staphylococcus aureus [8] = test: Antimicrobial activity against drug-susceptible Staphylococcus aureus 3 after 20 hrs by agar dilution method; format: functional; outline: as §1
Streptococcus pneumoniae [9] = test: Antimicrobial activity against Streptococcus pneumoniae 8 expressing inducible ermB after 20 hrs by agar dilution method; format: functional; outline: as §2
Streptococcus pneumoniae [10] = test: Antimicrobial activity against drug-susceptible Streptococcus pneumoniae DP1 Type1 after 20 hrs by agar dilution method; format: functional; outline: as §2
Streptococcus pneumoniae [11] = test: Antimicrobial activity against drug-susceptible Streptococcus pneumoniae 2 after 20 hrs by agar dilution method; format: functional; outline: as §2
Staphylococcus aureus [12] = test: Antimicrobial activity against Staphylococcus aureus 6 expressing inducible ermC after 20 hrs by agar dilution method
Moraxella catarrhalis [13] = test: Antimicrobial activity against drug-susceptible Moraxella catarrhalis 2 after 20 hrs by agar dilution method; format: functional; outline: as §2
Streptococcus pyogenes [14] = test: Antimicrobial activity against drug-susceptible Streptococcus pyogenes 1 after 20 hrs by agar dilution method; format: functional; outline: as §2
Moraxella catarrhalis [15] = test: Antimicrobial activity against drug-susceptible Moraxella catarrhalis 1 after 20 hrs by agar dilution method; format: functional; outline: as §2
Staphylococcus aureus [16] = test: Antimicrobial activity against Staphylococcus aureus 5 expressing inducible ermB after 20 hrs by agar dilution method; format: functional; outline: as §1
Staphylococcus aureus [17] = test: Antimicrobial activity against drug-susceptible Staphylococcus aureus 209P JC-1 after 20 hrs by agar dilution method; format: functional; outline: as §1
Streptococcus pneumoniae [18] = test: Antimicrobial activity against Streptococcus pneumoniae 10 expressing mefA after 20 hrs by agar dilution method; format: functional; outline: as §2
Streptococcus pneumoniae [19] = test: Antimicrobial activity against Streptococcus pneumoniae 9 expressing mefA after 20 hrs by agar dilution method; format: functional; outline: as §2
Streptococcus pneumoniae [20] = test: Antimicrobial activity against Streptococcus pneumoniae 6 constitutively expressing ermB after 20 hrs by agar dilution method; format: functional; outline: as §2
Streptococcus pneumoniae [21] = test: Antimicrobial activity against drug-susceptible Streptococcus pneumoniae 3 after 20 hrs by agar dilution method; format: functional; outline: as §2
Streptococcus pneumoniae [22] = test: Antimicrobial activity against Streptococcus pneumoniae 5 constitutively expressing ermB/mefA after 20 hrs by agar dilution method; format: functional; outline: as §2
Streptococcus pneumoniae [23] = test: Antimicrobial activity against Streptococcus pneumoniae 4 constitutively expressing ermB after 20 hrs by agar dilution method; format: functional; outline: as §2

| MIC (Staphylococcus aureus [1]) [µg/mL] | MIC (Streptococcus pneumoniae [2]) [µg/mL] | MIC (Streptococcus pyogenes [3]) [µg/mL] | MIC (Haemophilus influenzae [4]) [µg/mL] | MIC (Haemophilus influenzae [5]) [µg/mL] | MIC (Haemophilus influenzae [6]) [µg/mL] | MIC (Haemophilus influenzae [7]) [µg/mL] | MIC (Staphylococcus aureus [8]) [µg/mL] | MIC (Streptococcus pneumoniae [9]) [µg/mL] | MIC (Streptococcus pneumoniae [10]) [µg/mL] | MIC (Streptococcus pneumoniae [11]) [µg/mL] | MIC (Staphylococcus aureus [12]) [µg/mL] | MIC (Moraxella catarrhalis [13]) [µg/mL] | MIC (Streptococcus pyogenes [14]) [µg/mL] | MIC (Moraxella catarrhalis [15]) [µg/mL] | MIC (Staphylococcus aureus [16]) [µg/mL] | MIC (Staphylococcus aureus [17]) [µg/mL] | MIC (Streptococcus pneumoniae [18]) [µg/mL] | MIC (Streptococcus pneumoniae [19]) [µg/mL] | SMILES | also measured |
| --- | --- | --- | --- | --- | --- | --- | --- | --- | --- | --- | --- | --- | --- | --- | --- | --- | --- | --- | --- | --- |
| 1 (≈ 1.02 µM) | 32 (≈ 32.7 µM) | 0.25 (≈ 0.256 µM) | 8 (≈ 8.18 µM) | 32 (≈ 32.7 µM) | 8 (≈ 8.18 µM) | 1 (≈ 1.02 µM) | 0.25 (≈ 0.256 µM) | 32 (≈ 32.7 µM) | 0.13 (≈ 0.133 µM) | 0.25 (≈ 0.256 µM) | 0.5 (≈ 0.511 µM) | 0.25 (≈ 0.256 µM) | 0.06 (≈ 0.0613 µM) | 0.13 (≈ 0.133 µM) | 0.25 (≈ 0.256 µM) | 0.25 (≈ 0.256 µM) | – | – | CCOC(=O)[C@H]1[C@H](C)O[C@@H](O[C@H]2[C@H](N(C)C)[C@@H](O)[C@H](O[C@H]3[C@@H](CC=O)C[C@@H](C)[C@@H](O)CN(CCCCc4ccccc4)CCC(C)NC(=O)C[C@@H](OC(=O)CC)[C@@H]3OC)O[C@@H]2C)C[C@@]1(C)OC(C)=O (stereo in doubt; form 2) | – |
| 1 (≈ 1.01 µM) | 128 (≈ 130 µM) | 0.25 (≈ 0.253 µM) | 16 (≈ 16.2 µM) | 32 (≈ 32.4 µM) | 16 (≈ 16.2 µM) | – | 0.25 (≈ 0.253 µM) | 128 (≈ 130 µM) | 0.03 (≈ 0.0304 µM) | 0.06 (≈ 0.0608 µM) | 0.5 (≈ 0.507 µM) | 2 (≈ 2.03 µM) | 0.13 (≈ 0.132 µM) | 2 (≈ 2.03 µM) | 0.25 (≈ 0.253 µM) | 0.25 (≈ 0.253 µM) | 0.06 (≈ 0.0608 µM) | 0.06 (≈ 0.0608 µM) | CCOC(=O)[C@H]1[C@H](C)O[C@@H](O[C@H]2[C@H](N(C)C)[C@@H](O)[C@H](O[C@H]3[C@@H](CC=O)C[C@@H](C)[C@@H](O)CN(C)CC(/C=C/Cc4ccnc5ccccc45)CCOC(=O)C[C@@H](OC(=O)CC)[C@@H]3OC)O[C@@H]2C)C[C@@]1(C)O (stereo in doubt; form 2) | MIC (Haemophilus influenzae [7]; Haemophilus influenzae, 20 h, read-out: MIC): 4 µg/mL (≈ 4.06 µM) |
| 0.5 (≈ 0.507 µM) | 128 (≈ 130 µM) | 0.5 (≈ 0.507 µM) | 16 (≈ 16.2 µM) | 64 (≈ 64.9 µM) | 16 (≈ 16.2 µM) | 4 (≈ 4.06 µM) | 0.25 (≈ 0.253 µM) | 128 (≈ 130 µM) | 0.015 (≈ 0.0152 µM) | 0.06 (≈ 0.0608 µM) | 0.5 (≈ 0.507 µM) | 2 (≈ 2.03 µM) | 0.13 (≈ 0.132 µM) | 2 (≈ 2.03 µM) | 0.25 (≈ 0.253 µM) | 0.25 (≈ 0.253 µM) | 0.06 (≈ 0.0608 µM) | 0.06 (≈ 0.0608 µM) | CCOC(=O)[C@H]1[C@H](C)O[C@@H](O[C@H]2[C@H](N(C)C)[C@@H](O)[C@H](O[C@H]3[C@@H](CC=O)C[C@@H](C)[C@@H](O)CN(C)CC(/C=C/Cc4cnc5ccccc5c4)CCOC(=O)C[C@@H](OC(=O)CC)[C@@H]3OC)O[C@@H]2C)C[C@@]1(C)O (stereo in doubt; form 2) | MIC (Streptococcus pneumoniae [20]): >128 µg/mL; MIC (Streptococcus pneumoniae [21]): 0.03 µg/mL (≈ 0.0304 µM); MIC (Streptococcus pneumoniae [22]): >128 µg/mL; MIC (Streptococcus pneumoniae [23]): >128 µg/mL |
| 8 (≈ 8.24 µM) | – | 2 (≈ 2.06 µM) | 16 (≈ 16.5 µM) | 64 (≈ 65.9 µM) | – | 4 (≈ 4.12 µM) | 2 (≈ 2.06 µM) | – | 0.25 (≈ 0.257 µM) | 0.25 (≈ 0.257 µM) | 4 (≈ 4.12 µM) | 4 (≈ 4.12 µM) | 0.5 (≈ 0.515 µM) | 8 (≈ 8.24 µM) | 2 (≈ 2.06 µM) | 4 (≈ 4.12 µM) | – | 0.5 (≈ 0.515 µM) | CCOC(=O)[C@H]1[C@H](C)O[C@@H](O[C@H]2[C@H](N(C)C)[C@@H](O)[C@H](O[C@H]3[C@@H](CC=O)C[C@@H](C)[C@@H](O)CN(C)CCC(C/C=C/c4ccnc5ccccc45)NC(=O)C[C@@H](OC(=O)CC)[C@@H]3OC)O[C@@H]2C)C[C@@]1(C)O (stereo in doubt) | – |
